Source: PubChem BioAssay
RGS4 inh = RGS4 inhibitors, primary screen, cell-based, HEK293 M3R inducible RGS4, calcium flux; Regulator of G-protein signaling 4 (Homo sapiens), P49798; Fluo-4 calcium flux; stronger effect = higher value; triggered by carbachol at its EC20; B-score at 10 µM; 0.45% of 310,000 active; AID 463165, 2010;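 active = B-score, a plate-corrected calcium signal, over three deviations above library mean, with baseline fluorescence within five deviations of library mean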;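 also: RGS4 expression induced by doxycycline in cells with stable M3 receptor; B-score is computed from the integrated fluorescence ratio over baseline after carbachol; higher B-score means a larger calcium signal and so more RGS4 inhibition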
Target sequence (P49798 whole entry, looked up): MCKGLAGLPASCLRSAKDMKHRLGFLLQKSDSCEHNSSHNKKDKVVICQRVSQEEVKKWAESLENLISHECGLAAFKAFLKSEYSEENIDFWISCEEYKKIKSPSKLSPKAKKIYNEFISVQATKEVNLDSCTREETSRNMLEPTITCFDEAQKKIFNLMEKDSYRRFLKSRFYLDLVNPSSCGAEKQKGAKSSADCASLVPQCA
MrgX1 ag = agonists of human MrgX1 receptor, primary screen, HEK293 cells, Fluo-4 calcium flux; Fluo-4 calcium fluorescence, agonist mode; stronger effect = higher value; B-score at 10 µM; 0.44% of 310,000 active; AID 588627, 2011;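 active = calcium response B-score plate-corrected fluorescence ratio at least 3 library SD, with starting fluorescence B-score inside 5 SD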
Target sequence (Q96LB2 whole entry, looked up): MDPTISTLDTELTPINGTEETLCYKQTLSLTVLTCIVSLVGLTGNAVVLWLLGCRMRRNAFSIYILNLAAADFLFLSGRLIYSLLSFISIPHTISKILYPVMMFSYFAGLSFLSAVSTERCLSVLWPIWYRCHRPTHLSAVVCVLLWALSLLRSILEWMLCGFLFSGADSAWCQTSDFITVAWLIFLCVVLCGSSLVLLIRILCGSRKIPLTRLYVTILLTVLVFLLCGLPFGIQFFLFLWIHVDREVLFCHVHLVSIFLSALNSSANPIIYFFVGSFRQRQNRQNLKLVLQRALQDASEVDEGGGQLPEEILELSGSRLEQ
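Assay system: stable human MrgX1 HEK293 cell line. Quantity: 15,000 cells per well. Schedule: cells plated overnight, dye loaded 0.5 h 37 °C, 0.5 h room temperature. Detection: Fluo-4 NW calcium-flux fluorescence, kinetic read. Read-out basis: peak-minus-minimum fluorescence over baseline, converted to B scores. Control set: positive and negative control wells on each plate.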
MrgX1 antag = antagonists of human MrgX1 receptor, primary screen, HEK293 cells, Fluo-4 calcium flux | Mas-related G-protein coupled receptor member X1 (Homo sapiens), Q96LB2 | BAM8-22 antagonism; stronger effect = lower value | B-score at 10 µM | 1.3% of 310,000 active | AID 588676, 2011;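 active = calcium-response B-score plate-corrected more than 3 library SD below zero, starting fluorescence within 5 deviations, no agonist response on first addition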;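 also: peak minus trough fluorescence over baseline after final BAM8-22 challenge near maximal dose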
RGS4 act = RGS4 potentiators or activators, primary screen, cell-based, HEK293 M3R inducible RGS4, calcium flux; AID 463111, 2010; 0.92% of 310,000 active; B-score at 10 µM; carbachol calcium flux Fluo4; stronger effect = lower value;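 active = B-score of the integrated calcium signal more than 4 SD below the library mean, with starting fluorescence not abnormally high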;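 also: negative B-score means reduced calcium response which marks RGS4 activation or potentiation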
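Material: M3R-expressing HEK293 line, RGS4 induced by doxycycline | Schedule: Overnight RGS4 induction, 30 min dye load 37 °C, 20 min compound RT | Measured by: Fluo4 fluorescence kinetic imaging of calcium | Read-out: Integrated calcium ratio converted to B score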
MrgX1 allo act = positive allosteric modulators of MrgX1, primary screen, HEK293 cells, Fluo-4 calcium flux. Mas-related G-protein coupled receptor member X1 (Homo sapiens), Q96LB2. FDSS; stronger effect = higher value. B-score at 10 µM. 0.63% of 310,000 active. AID 588675, 2011;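 active = plate-corrected calcium response at least 3 library SD above typical, normal starting fluorescence, not activating the receptor alone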;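 also: compound read alongside a low EC10 to EC30 dose of BAM8-22 agonist; peak minus trough fluorescence over baseline measured at the second addition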
RGS4 act valid = reduced carbachol calcium response, RGS4-induced M3R cells, confirmation, RGS4 activator project, cell-based, HEK293 M3R/RGS4 inducible, calcium flux, duplicate | inhibition, % at 10 µM | shares compounds with RGS4 act | carbachol calcium flux Fluo4 | 89% of 1,100 active;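 active = inhibition above 3 SD of the buffer control wells, cut at about 41% in these data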;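 also: signal is the integrated peak-minus-minimum Fluo4 fluorescence over baseline ratio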
M3R Ca counter = activity in cells without induced RGS4 expression. shares compounds with RGS4 act. HEK293 M3R non-induced RGS4, Fluo4 calcium flux; after carbachol challenge at its EC90. inhibition, % at 10 µM. 82% of 1,100 active. AID 602283;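 active = inhibition exceeding 3 SD of buffer-only control wells, cut at about 26% in these data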;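 also: percent drop in integrated peak-minus-baseline over baseline Fluo4 ratio after carbachol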
Each line names hits and unclear results; the compound was inactive in the other large screens (follow-up assays come after a bar, where shown). In the library only some 3.5% were active in any assay of this set; here they are far more common.

COCc1cc(C)nc(OCC(=O)N/N=C/c2ccc(-c3cc([N+](=O)[O-])ccc3Cl)o2)c1C#N	none
Oc1ccccc1-c1nc(NC2CCCC2)c2ccccc2n1	RGS4 act -7.8 | RGS4 act valid 74 | M3R Ca counter 59
CCOC(=O)c1c(NC(=O)/C=C/C(=O)O)sc(C)c1-c1ccc(C(C)(C)C)cc1	MrgX1 antag -5.2, RGS4 act -12 | RGS4 act valid 92 | M3R Ca counter 90
CN(CC(=O)Nc1ccc(Cl)cc1)C(=O)c1cc(-c2cccs2)nn1-c1ccccc1	RGS4 act -8.5 | RGS4 act valid 88 | M3R Ca counter 42
COC(c1ccc(Cl)cc1)(c1ccc(Cl)cc1)C(Oc1nc(C)cc(C)n1)C(=O)O (centres undefined)	none
CC1CCCN1CC#CC(O)(c1ccccc1)c1ccccc1 (centres undefined)	RGS4 act -7.9 | RGS4 act valid 90 | M3R Ca counter 92
CCc1ccc([C@@H]2C[C@H]3CN(Cc4ccccc4OC)C(=O)[C@]34CCCN24)cc1	RGS4 act -9.5 | RGS4 act valid 79 | M3R Ca counter 30
CSc1ccc(S(=O)(=O)Nc2ccc(NC(C)=O)cc2)cc1	none
O=C(CNC(=O)C12CC3CC(CC(C3)C1)C2)N/N=C\c1ccccn1	none
CCN(CC(=O)Nc1cccc(S(=O)(=O)N2CCOCC2)c1)Cc1ccccc1	none
C(#CCN1CCCC1)CC(c1ccccc1)c1ccccc1	RGS4 act -13 | RGS4 act valid 92 | M3R Ca counter 93
CCCC[n+]1c(-c2ccc(Cl)cc2Cl)csc1Nc1ccccc1	none
CN(C)CC/C=C1/c2ccccc2Sc2ccc(Cl)cc21	RGS4 act -9.5 | RGS4 act valid 94 | M3R Ca counter 96
S=c1[nH]nc(-c2ccc(Cl)cc2)n1Cc1ccccc1	RGS4 act -8.9 | RGS4 act valid 81 | M3R Ca counter 36
N#CCCn1nc(-c2ccc([N+](=O)[O-])cc2)cc1Nc1ccccc1NC(=O)C(F)(F)F	none
COc1ccccc1C(CNC(=O)C(C)(C)Oc1ccc(Cl)cc1)N1CCCC1 (centres undefined)	RGS4 act -8.8 | RGS4 act valid 90 | M3R Ca counter 26
COc1ccc(NC2=NCC(Cc3ccc(Br)cc3)S2)cc1 (centres undefined)	RGS4 act -8.85 | RGS4 act valid 94.0 | M3R Ca counter 82.8
CC(C)(C)N(Cc1ccccc1)C(=O)c1cc2ccccc2o1	RGS4 act -7.6 | RGS4 act valid 91 | M3R Ca counter 93
COc1ccc(C(=O)OCCN2C(=O)c3ccccc3C2=O)cc1	RGS4 act -8.7 | RGS4 act valid 40 | M3R Ca counter 84
CCSCc1nnc(SCC(=O)Nc2nc(C)cs2)n1C	none
COc1ccc(N2CCN(C(=O)COc3ncnc4ccccc34)CC2)cc1	none
N#C/C(=C\N1CCN(Cc2ccc3c(c2)OCO3)CC1)c1nc2ccccc2s1	none
COCC(=O)Nc1cc(C(=O)Nc2cccc(C)c2C)ccc1Cl	none
CCN1CCN(CCNC(=O)c2ccc(/C=C3/Sc4ccccc4N(Cc4cccc(Cl)c4)C3=O)cc2)CC1	RGS4 act -9.9
COC(=O)Cc1ccc(NC(=S)NN2CCOCC2)cc1	none
Cc1ccc(C)c(Oc2cc(F)nc(N)n2)c1	none
OCC1(Cc2ccccc2C(F)(F)F)CCN(Cc2ccc3c(c2)CCO3)CC1	RGS4 act -10 | RGS4 act valid 55 | M3R Ca counter 84
COc1ccccc1/C=C/C=N/n1c(C)nnc1C	none
CN1CCN(C(c2ccccc2)c2ccc(Cl)cc2)CC1 (centres undefined)	none (no result: RGS4 inh, RGS4 act)
Cc1[nH]c(C)c(S(=O)(=O)Nc2ccc(OC(F)(F)F)cc2)c1C(=O)N1CCCCC1	none
O=C(CCc1nnc2ccc(NCc3ccccc3)nn12)NC1CCCC1	none
Cc1c(NC(=O)/C=C/c2ccc(S(=O)(=O)N3CCOCC3)cc2)c(=O)n(-c2ccccc2)n1C	none
O=c1[nH]c2ccc(NC(=S)Nc3ccc(Cl)cc3)cc2[nH]1	none
CC1Cc2ccccc2N1C(=O)CCn1c(=O)sc2ccccc21 (centres undefined)	none
Cc1[nH]c2ccccc2c1Cc1n[nH]c(=S)n1C	RGS4 act -8.2 | RGS4 act valid inactive | M3R Ca counter inactive
O=C(Nc1ncc2c(n1)-c1ccccc1OC2)c1ccc(F)cc1	none
CCOc1ccc(CN2CCC(C(=O)N3CCN(c4ccccc4F)CC3)CC2)cc1OC	none
Cc1ccc(N(Cc2ccc([N+](=O)[O-])cc2)C(=O)c2ccco2)cc1C	RGS4 act -11.1 | RGS4 act valid 88.0 | M3R Ca counter 40.3
Cc1cc(C)n(Cc2cccc(C(=O)N/N=C/c3cccnc3)c2)n1	none (no result: MrgX1 ag, MrgX1 antag, MrgX1 allo act)
CC(=O)Nc1ccc(NC(=O)C/C(C)=N/NC(=O)c2cccc3ccccc23)cc1	none
CC1C(=NO)C(C)C(c2ccccc2)NC1c1ccccc1 (centres undefined)	none
O=C1OC(c2ccc(F)cc2)=C/C1=C\c1ccc(O)cc1	none
CCc1ccc(C(=O)NC(CCSC)C(=O)OC)cc1 (centres undefined)	none
CN(C(=O)c1ccccc1OCc1ccc(Cl)cc1)c1ccccc1	RGS4 act -9.2 | RGS4 act valid 92 | M3R Ca counter 93
OC(C#CCN1CCCC1)(c1ccccc1)c1cccc(F)c1 (centres undefined)	RGS4 act -8.4 | RGS4 act valid 92 | M3R Ca counter 96
CN(CCN(C)C(C)(C)C)C(=O)C(c1ccccc1)c1ccccc1	RGS4 act -12 | RGS4 act valid 94 | M3R Ca counter 75
CC(C)(C)NC(=O)COC(=O)c1ccc2c(c1)C(=O)N(Cc1ccco1)C2=O	none
CCN(CC(=O)Nc1c(F)cccc1F)C(=O)c1cc(-c2cccs2)nn1-c1ccccc1	RGS4 act -9.4 | RGS4 act valid 52 | M3R Ca counter 84
CN(C(=O)C(C)(C)C)c1ccc(OCC(=O)N2CCc3ccccc3C2)cc1	RGS4 act -7.4
CCC1(C)Cc2ccccc2-c2nc(NCCCO)n(C)c(=O)c21 (centres undefined)	none
